The values that follow come from ChEMBL document CHEMBL3232924, “Synthesis and biological evaluation of novel bis-aromatic amides as novel PTP1B inhibitors” (Bioorg Med Chem Lett, 2014).

The source made the active and inactive calls. The calls are words filed in the database; no cut-off is given here.

Experiment [1] concerns the target T1, Tyrosine-protein phosphatase non-receptor type 1 (Homo sapiens, UniProt P18031).
T1 sequence (P18031 whole entry): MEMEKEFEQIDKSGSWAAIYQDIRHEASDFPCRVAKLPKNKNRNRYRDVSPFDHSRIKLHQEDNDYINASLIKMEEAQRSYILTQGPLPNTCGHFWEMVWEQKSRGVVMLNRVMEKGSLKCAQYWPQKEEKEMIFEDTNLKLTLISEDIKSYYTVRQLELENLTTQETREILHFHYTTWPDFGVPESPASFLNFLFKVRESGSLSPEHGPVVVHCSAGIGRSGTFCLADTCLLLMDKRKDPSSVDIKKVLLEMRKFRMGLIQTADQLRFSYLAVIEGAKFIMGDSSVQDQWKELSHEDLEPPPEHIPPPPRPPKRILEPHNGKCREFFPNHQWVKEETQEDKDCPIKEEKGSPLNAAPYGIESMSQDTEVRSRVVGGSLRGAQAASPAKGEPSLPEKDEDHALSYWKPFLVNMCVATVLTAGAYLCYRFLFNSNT
Nature of the experiment: Inhibition of PTP1B (unknown origin) using pNPP as substrate.

Experiment [2] addresses T2, Tyrosine-protein phosphatase non-receptor type 1 (Homo sapiens) (UniProt P18031).
T2 sequence (whole entry): T1 sequence (P18031 whole entry)
Nature of the experiment: Inhibition of PTP1B (unknown origin) using pNPP as substrate at 20 ug/ml.

The species entered for a further experiment is Homo sapiens. The experiment is described as follows: Selectivity ratio of IC50 for TCPTP (unknown origin) to IC50 for PTP1B (unknown origin). An outline of the steps: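 Colorimetric assay with pNPP as substrate, run the same way for PTP1B and TCPTP. IC50 was obtained by regression analysis and reported as mean ± SD of three replications. The selectivity ratio is TCPTP IC50 divided by PTP1B IC50.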

For experiment [3], the target named is T3, Tyrosine-protein phosphatase non-receptor type 6 (Homo sapiens, UniProt P29350). Nature of the experiment: Inhibition of SHP-1 (unknown origin) using 3-o-methylfluorescein phosphate as substrate at 20 ug/ml.
T3 sequence (P29350 whole entry): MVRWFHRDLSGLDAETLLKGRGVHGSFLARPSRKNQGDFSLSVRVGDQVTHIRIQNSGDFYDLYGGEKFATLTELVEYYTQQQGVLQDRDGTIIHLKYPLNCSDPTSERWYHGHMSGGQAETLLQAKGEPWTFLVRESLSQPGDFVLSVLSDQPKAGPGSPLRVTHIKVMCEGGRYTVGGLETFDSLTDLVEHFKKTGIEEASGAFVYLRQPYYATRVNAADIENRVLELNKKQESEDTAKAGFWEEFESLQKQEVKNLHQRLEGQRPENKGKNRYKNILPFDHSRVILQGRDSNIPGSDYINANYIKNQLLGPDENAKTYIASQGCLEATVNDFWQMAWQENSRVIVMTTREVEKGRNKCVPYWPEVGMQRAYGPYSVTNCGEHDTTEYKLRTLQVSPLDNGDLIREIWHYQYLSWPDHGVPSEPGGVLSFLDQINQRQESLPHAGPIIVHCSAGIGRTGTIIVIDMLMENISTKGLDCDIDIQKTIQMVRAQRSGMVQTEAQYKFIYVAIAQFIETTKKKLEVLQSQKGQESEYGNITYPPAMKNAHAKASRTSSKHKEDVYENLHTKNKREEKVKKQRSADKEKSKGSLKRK
Experiment [4] addresses T4, Tyrosine-protein phosphatase non-receptor type 2 (Homo sapiens, UniProt P17706).
T4 sequence (P17706 whole entry): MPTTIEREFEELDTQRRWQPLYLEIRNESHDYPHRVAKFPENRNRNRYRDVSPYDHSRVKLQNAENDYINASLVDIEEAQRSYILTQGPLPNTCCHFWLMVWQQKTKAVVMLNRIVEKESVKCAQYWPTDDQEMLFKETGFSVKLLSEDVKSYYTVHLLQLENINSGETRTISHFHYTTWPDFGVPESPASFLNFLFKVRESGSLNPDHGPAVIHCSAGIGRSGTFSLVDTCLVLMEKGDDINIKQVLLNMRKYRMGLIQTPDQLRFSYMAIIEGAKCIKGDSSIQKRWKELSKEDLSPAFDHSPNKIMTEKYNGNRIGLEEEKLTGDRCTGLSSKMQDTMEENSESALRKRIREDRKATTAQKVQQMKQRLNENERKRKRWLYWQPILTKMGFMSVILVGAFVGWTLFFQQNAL
Nature of the experiment: Inhibition of TCPTP (unknown origin) using pNPP as substrate.

Experiment [5] has as its target T5, Tyrosine-protein phosphatase non-receptor type 11 (Homo sapiens) (UniProt Q06124).
T5 sequence (whole entry): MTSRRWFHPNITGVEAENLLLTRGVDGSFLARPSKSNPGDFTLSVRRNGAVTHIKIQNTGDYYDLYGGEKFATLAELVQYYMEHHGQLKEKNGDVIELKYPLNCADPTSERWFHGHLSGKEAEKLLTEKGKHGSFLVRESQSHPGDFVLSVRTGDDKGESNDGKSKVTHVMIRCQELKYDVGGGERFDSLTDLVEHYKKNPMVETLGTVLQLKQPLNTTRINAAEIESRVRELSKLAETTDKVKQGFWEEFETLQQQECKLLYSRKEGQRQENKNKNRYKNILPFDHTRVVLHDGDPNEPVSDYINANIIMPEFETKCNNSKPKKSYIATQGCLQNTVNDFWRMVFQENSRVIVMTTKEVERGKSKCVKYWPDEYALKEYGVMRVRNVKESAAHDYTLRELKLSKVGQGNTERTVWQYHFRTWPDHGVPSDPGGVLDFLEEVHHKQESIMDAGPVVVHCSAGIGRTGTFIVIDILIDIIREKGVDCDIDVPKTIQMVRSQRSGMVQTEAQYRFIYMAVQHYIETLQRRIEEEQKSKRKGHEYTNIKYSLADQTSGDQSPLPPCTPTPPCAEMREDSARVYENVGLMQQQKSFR
The experiment is described as follows: Inhibition of SHP-2 (unknown origin) using 3-o-methylfluorescein phosphate as substrate at 20 ug/ml.

Experiment [6] has as its target Receptor-type tyrosine-protein phosphatase F (Homo sapiens, UniProt P10586). The experiment is described as follows: Inhibition of LAR (unknown origin) using 3-o-methylfluorescein phosphate as substrate at 20 ug/ml.
In experiment [7] the target is T6, Tyrosine-protein phosphatase non-receptor type 11 (Homo sapiens, UniProt Q06124).
T6 sequence (Q06124 whole entry): T5 sequence (whole entry)
Nature of the experiment: Inhibition of SHP-2 (unknown origin) using 3-o-methylfluorescein phosphate as substrate. The procedure, abridged: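 Phosphatase activity was measured with 3-O-methylfluorescein phosphate (OMFP) as substrate, in the same assay format used for SHP-1. IC50 was obtained by regression analysis and reported as mean ± SD of three replicates.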

The target in experiment [8] is T3, Tyrosine-protein phosphatase non-receptor type 6. Nature of the experiment: Inhibition of SHP-1 (unknown origin) using 3-o-methylfluorescein phosphate as substrate. An outline of the steps:
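SHP-1 activity was read with 3-O-methylfluorescein phosphate (OMFP) as substrate. IC50 was derived by regression analysis and given as mean ± SD of three replications.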

For experiment [9], the target named is T7, Tyrosine-protein phosphatase non-receptor type 2 (Homo sapiens) (UniProt P17706).
T7 sequence (whole entry): T4 sequence (P17706 whole entry)
Nature of the experiment: Inhibition of TCPTP (unknown origin) using pNPP as substrate at 20 ug/ml.

In experiment [10] the target is T2, Tyrosine-protein phosphatase non-receptor type 1 (Homo sapiens). The experiment is described as follows: Fast-binding inhibition of PTP1B (unknown origin) using pNPP as substrate.
The next experiment deals with CHO. Nature of the experiment: Inhibition of PTP1B in CHO cells overexpressing human insulin receptor assessed as increase in insulin-stimulated tyrosine phosphorylation of insulin receptor beta at 5 to 20 uM by immunoblot analysis. In kind it is cell-based. To be noted: Cricetulus griseus. An outline of the steps:
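CHO cells overexpressing human insulin receptor were treated with compound, with DMSO as negative control. Tyrosine-phosphorylated insulin receptor β was detected by immunoblot.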

Experiment [11] concerns the target T2, Tyrosine-protein phosphatase non-receptor type 1 (Homo sapiens). The experiment is described as follows: Competitive inhibition of PTP1B (unknown origin) using pNPP as substrate by Lineweaver-Burk plot analysis. The procedure, abridged:
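Kinetic analysis: initial velocities were measured across various pNPP concentrations at several fixed inhibitor concentrations. Inhibition mode was assigned from Lineweaver–Burk double-reciprocal plots.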

Sequence of Receptor-type tyrosine-protein phosphatase F (P10586 whole entry): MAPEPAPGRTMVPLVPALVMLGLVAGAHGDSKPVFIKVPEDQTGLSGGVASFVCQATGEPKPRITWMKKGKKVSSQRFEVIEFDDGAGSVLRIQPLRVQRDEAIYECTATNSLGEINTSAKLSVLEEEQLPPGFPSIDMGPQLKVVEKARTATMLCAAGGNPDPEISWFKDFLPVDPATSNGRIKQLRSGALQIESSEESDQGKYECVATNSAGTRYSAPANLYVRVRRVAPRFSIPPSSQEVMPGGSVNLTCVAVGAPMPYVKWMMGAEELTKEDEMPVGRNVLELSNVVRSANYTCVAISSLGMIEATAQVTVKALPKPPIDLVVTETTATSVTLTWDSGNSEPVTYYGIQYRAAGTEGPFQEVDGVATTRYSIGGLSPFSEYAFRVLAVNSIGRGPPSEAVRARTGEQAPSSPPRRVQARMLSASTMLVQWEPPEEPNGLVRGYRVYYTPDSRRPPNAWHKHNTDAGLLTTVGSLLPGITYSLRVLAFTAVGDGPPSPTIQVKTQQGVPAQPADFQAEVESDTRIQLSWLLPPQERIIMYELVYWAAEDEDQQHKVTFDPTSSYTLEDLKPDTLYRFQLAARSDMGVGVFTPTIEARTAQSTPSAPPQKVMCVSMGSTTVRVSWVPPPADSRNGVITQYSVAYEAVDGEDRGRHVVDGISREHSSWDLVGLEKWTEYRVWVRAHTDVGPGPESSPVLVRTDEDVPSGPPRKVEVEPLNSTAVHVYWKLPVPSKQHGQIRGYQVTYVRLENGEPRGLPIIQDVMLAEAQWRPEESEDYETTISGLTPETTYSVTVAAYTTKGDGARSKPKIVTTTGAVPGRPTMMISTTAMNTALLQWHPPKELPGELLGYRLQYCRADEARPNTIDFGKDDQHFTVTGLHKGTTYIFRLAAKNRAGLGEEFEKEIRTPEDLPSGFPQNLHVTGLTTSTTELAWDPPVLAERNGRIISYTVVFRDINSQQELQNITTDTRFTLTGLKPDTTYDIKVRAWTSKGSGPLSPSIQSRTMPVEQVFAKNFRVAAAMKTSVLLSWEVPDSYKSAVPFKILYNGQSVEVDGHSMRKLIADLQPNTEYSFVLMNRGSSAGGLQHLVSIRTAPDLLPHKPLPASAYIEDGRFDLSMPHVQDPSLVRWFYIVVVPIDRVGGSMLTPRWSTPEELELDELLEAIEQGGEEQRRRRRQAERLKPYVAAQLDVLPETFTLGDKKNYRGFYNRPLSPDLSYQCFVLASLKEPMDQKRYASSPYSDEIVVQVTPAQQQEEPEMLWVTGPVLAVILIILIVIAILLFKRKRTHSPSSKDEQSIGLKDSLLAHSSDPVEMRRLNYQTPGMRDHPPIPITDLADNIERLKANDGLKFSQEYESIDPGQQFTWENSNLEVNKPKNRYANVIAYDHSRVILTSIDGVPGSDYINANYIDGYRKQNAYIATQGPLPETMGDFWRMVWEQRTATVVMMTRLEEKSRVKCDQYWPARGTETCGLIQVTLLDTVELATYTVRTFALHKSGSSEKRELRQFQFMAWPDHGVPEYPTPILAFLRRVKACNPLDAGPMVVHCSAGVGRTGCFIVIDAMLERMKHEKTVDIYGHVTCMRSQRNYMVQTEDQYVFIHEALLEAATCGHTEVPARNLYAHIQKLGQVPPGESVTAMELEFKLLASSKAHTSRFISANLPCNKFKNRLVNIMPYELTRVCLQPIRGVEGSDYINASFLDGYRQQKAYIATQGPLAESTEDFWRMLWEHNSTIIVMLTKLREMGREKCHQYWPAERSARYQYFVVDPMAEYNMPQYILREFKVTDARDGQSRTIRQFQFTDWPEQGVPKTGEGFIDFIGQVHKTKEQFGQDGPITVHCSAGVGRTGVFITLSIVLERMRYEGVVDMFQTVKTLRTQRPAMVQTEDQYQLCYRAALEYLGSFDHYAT

In the case of `COC(=O)c1ccc(-c2ccc(NC(=O)c3ccccc3)cc2)cc1`, 10.2 µM corresponded to half-maximal inhibition in [1] (IC50). In experiment [2], the inhibition worked out at 69.4%.
`CC(C)(C)OC(=O)N1CCC[C@H]1C(=O)Nc1ccc(-c2ccc(NC(=O)[C@@H]3CCCN3C(=O)OC(C)(C)C)cc2)cc1` yielded an inhibition in [2] of 43.5%.
Same read-out and setting: the result for `COc1ccc(C(=O)Nc2ccc(-c3ccc(NC(=O)c4ccc(OC)cc4)cc3)cc2)cc1` reads 11.9%.
For the compound `O=C(Nc1ccc(-c2ccc(NC(=O)C3CCN(C(=O)c4ccccc4)CC3)cc2)cc1)C1CCN(C(=O)c2ccccc2)CC1`, in the experiment listed under Homo sapiens, the Ratio IC50 is 2.88. The values for the IC50 in experiment [1] and in experiment [4] were 2.65 µM and 7.62 µM, respectively. The inhibition in [3] is less than 50%; in experiment [5], less than 50%; in experiment [6], less than 50%; in [2] it was 94.1%.
In turn, `O=C(Nc1ccc(-c2ccc(NC(=O)c3ccccc3)cc2)cc1)c1ccccc1` displayed an IC50 in [1] of 12 µM. The inhibition in [2] turned out to be 95.2%.
The like results for `CC(C)CC(=O)Nc1ccc(-c2ccc(NC(=O)CC(C)C)cn2)cc1` were, in that order, 26.5 µM and 58.1%.
The like results for `O=C(Nc1ccc(-c2ccc(NC(=O)c3ccco3)cn2)cc1)c1ccco1` were, in that order, 11.1 µM and 86.4%.
Turning to `O=C(Nc1ccc(-c2ccc(NC(=O)C3CCCCC3)cn2)cc1)C1CCCCC1`, the Ratio IC50 in the experiment filed under Homo sapiens came out at 3.2. In addition, the IC50 amounted to 7.14 µM in [1] and 22.9 µM in experiment [4]. The inhibition was less than 50% in experiment [3], less than 50% in experiment [5], less than 50% in [6] and 82.1% in [2].
With `CC(C)CC(=O)N1CCC(C(=O)Nc2ccc(-c3ccc(NC(=O)C4CCN(C(=O)CC(C)C)CC4)cc3)cc2)CC1`, half-maximal inhibition in experiment [1] (IC50) was put at 12.2 µM. Also, in [2], the inhibition is 70%.
Take `COC(=O)c1ccc(-c2ccc(N)cc2)cc1`: in experiment [2], the inhibition was 31.5%.
Take `O=C(Nc1ccc(-c2ccc(NC(=O)c3ccc(F)cc3)cc2)cc1)c1ccc(F)cc1`: in experiment [1], the IC50 is 19 µM. Besides, in experiment [2], the inhibition came to 98.6%.
In turn, `O=C(Nc1ccc(F)cc1)c1ccc(-c2ccc(C(=O)Nc3ccc(F)cc3)cc2)cc1` had an inhibition in experiment [2] of 7.92%.
In experiment [1], `CC(C)CC(=O)Nc1ccc(-c2ccc(NC(=O)CC(C)C)cc2)cc1` yielded an IC50 of 16.5 µM. In [2], this compound gave an inhibition of 90.7%.
For the compound SODIUM ORTHOVANAD, the concentration for half-maximal inhibition (IC50) in [7] is 34.7 µM; in experiment [8], 17.8 µM.
Regarding `CC(C)(C)OC(=O)N1CCC(C(=O)Nc2ccc(-c3ccc(NC(=O)C4CCN(C(=O)OC(C)(C)C)CC4)cc3)cc2)CC1`, the Ratio IC50 in the experiment listed under Homo sapiens came out at 2.23. The IC50 in experiment [1] was 9.5 µM; in experiment [4], 21.2 µM; in experiment [8], 18.2 µM. The inhibition in experiment [5] was less than 50%; in experiment [6], less than 50%; in [2], 71.1%.
In experiment [2], `O=C(Nc1ccc(-c2ccc(NC(=O)[C@@H]3CCCN3)cc2)cc1)[C@@H]1CCCN1` showed an inhibition of 0.7%.
Consider `O=C(Nc1ccc(-c2ccc(NC(=O)C3CCNCC3)cc2)cc1)C1CCNCC1`, for which, in experiment [2], the inhibition was 10.3%.
`O=C(Nc1ccc(-c2ccc(NC(=O)C3CCN(C(=O)C4CCCCC4)CC3)cc2)cc1)C1CCN(C(=O)C2CCCCC2)CC1`: in experiment [1], the IC50 was 14.6 µM. Besides, in experiment [2], the inhibition amounted to 61%.
In the case of `O=C(Nc1ccc(-c2ccc(NC(=O)c3ccc(F)cc3)cn2)cc1)c1ccc(F)cc1`, the IC50 in experiment [1] amounted to 5.96 µM; in [8] it was 17.8 µM. Besides, the values for the inhibition in [6], in experiment [2] and in experiment [9] were less than 50%, 71% and less than 50%, respectively.
For `O=C(Nc1ccc(-c2ccc(NC(=O)C3CCCCC3)cc2)cc1)C1CCCCC1`, the IC50 in [1] turned out to be 12.5 µM. For the same compound, in experiment [2], the inhibition is 84.6%.
As to `COc1cc(C(=O)Nc2ccc(-c3ccc(NC(=O)c4cc(OC)c(OC)c(OC)c4)cc3)cc2)cc(OC)c1OC`, in [2], the inhibition was 47.4%.
For `O=C(Nc1ccc(-c2ccc(NC(=O)c3ccccc3)cn2)cc1)c1ccccc1`, the Ratio IC50 in the experiment listed under Homo sapiens was determined as 4.87. For the same compound, the IC50 was determined as 5.37 µM in experiment [1] and 26.2 µM in [4]. In addition, the inhibition is less than 50% in [3], less than 50% in [5], less than 50% in [6] and 83.9% in experiment [2].
Consider `O=C(Nc1ccc(-c2ccc(NC(=O)C3CCN(C(=O)c4ccco4)CC3)cc2)cc1)C1CCN(C(=O)c2ccco2)CC1`, for which the inhibition result (in [10]; in the experiment on CHO; in [11]) was “Active” throughout. Besides, the Ratio IC50 in the experiment listed under Homo sapiens stood at 5.29. Moreover, the IC50 in experiment [1] was 2.34 µM; in [4], 12.4 µM. In addition, the inhibition in experiment [3] is less than 50%; in experiment [5], less than 50%; in [6], less than 50%; in experiment [2], 94%.
Regarding `O=C(Nc1ccc(-c2ccc(NC(=O)c3ccco3)cc2)cc1)c1ccco1`, the Ratio IC50 in the experiment listed under Homo sapiens is 2.64. The IC50 worked out at 19.3 µM in experiment [1], 51 µM in experiment [4] and 38.8 µM in experiment [8]. In [6], this compound had an inhibition of less than 50%.
In turn, `O=C(Nc1ccc(-c2ccc(NC(=O)C3CCN(C(=O)c4ccc(F)cc4)CC3)cc2)cc1)C1CCN(C(=O)c2ccc(F)cc2)CC1` yielded an IC50 in experiment [1] of 5.04 µM. Also, the inhibition was less than 50% in experiment [3]; less than 50% in experiment [5]; less than 50% in [6]; 95.3% in [2]; less than 50% in experiment [9].
The compound `O=C(Nc1ccc(-c2ccc(NC(=O)c3cccs3)cc2)cc1)c1cccs1` displayed an inhibition in experiment [2] of 38.1%.
In [1], `O=C(Nc1ccc(-c2ccc(C(=O)Nc3ccccc3)cc2)cc1)c1ccccc1` returned an IC50 of 4.61 µM. In addition, the inhibition in experiment [3] is less than 50%; in [5], less than 50%; in experiment [6] it was less than 50%; in experiment [2], 81.2%; in experiment [9], less than 50%.
In [1], `O=C(Nc1ccccc1)c1ccc(-c2ccc(C(=O)Nc3ccccc3)cc2)cc1` gave an IC50 of 18.5 µM. In experiment [2], this compound gave an inhibition of 62.8%.
